From PubChem BioAssay
Values without a mark were called inactive. Results filed as inconclusive are left out. Calls of active or inactive are those of the source.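 The calls were made as follows, unless noted: active = RAM network inhibition above 8.4% in each of two replicates, 3 SD over the compound average; inconclusive = above 8.4% inhibition in only one replicate; inactive = 8.4% inhibition or less in each replicate.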

Experiments:
[1] = S. cerevisiae growth inhibition in permissive medium (OD615), pilot counter-assay for S. cerevisiae lifespan shortening project, permissive growth control (AID 705;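 active = growth inhibition above 25% in both replicates, a cutoff set 3 SD above the mean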); settings: OD615, 24 h, at 10 µM, stronger effect = higher value
Method in brief: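 System: engineered DeaD yeast; Medium: permissive raffinose/galactose medium; Compound dosing: 10 µM single dose, 0.25% DMSO; Incubation: 4 h cell pre-growth, 24 h exposure at 30 °C; Technique: OD at 615 nm; Evaluation: growth inhibition from lowered OD615 after 24 h.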

[2] = S. cerevisiae growth inhibition in restrictive medium, OD615, pilot screen, restrictive growth control, yeast lifespan reduction project (AID 706;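 active = growth inhibition above a set limit, 3 SD over mean compound inhibition, in both replicates, cut at about 43% in these data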;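 also: modified DeaD lifespan yeast strain shifted to restrictive glucose medium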); settings: OD615, 48 h, at 10 µM, stronger effect = higher value
Method in brief: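 Material: modified S. cerevisiae; buffer or medium: CSMM-D glucose medium; doses: one concentration, 10 µM final, 0.25% DMSO; incubation: 48 h compound exposure at 30 °C; detection: optical density at 615 nm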

[3] = doxorubicin toxicity protection in MRP-1 cells – H69AR cells, CellTiter-Glo, duplicate, MRP-1 activator project, pilot screen (AID 807;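 active = viability increase at or above a cutoff of the median across tested compounds plus 3 SD, cut at about 8.5% in these data, passing the limit was not always enough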;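 also: compound pretreatment 18-22 h then 72 h combined with doxorubicin; 0% = doxorubicin alone and 100% = vehicle without doxorubicin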); settings: H69AR viability with doxorubicin, CellTiter-Glo luminescence; at 10 µM; stronger effect = higher value
[4] = viability of HCT116 without oncogenic beta-catenin – human colon tumor cells, pilot screen (AID 823;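 active = cell viability at or below a set limit in both duplicate runs, the limit being the all-compound median minus 4 SD, cut at about 23% in these data, passing the limit was not always enough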;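 also: 0% = wells killed by 20 µM Hyamine and 100% = untreated DMSO cell wells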); settings: HCT116 beta-catenin knockout viability, CellTiter-Glo, 60 h; at 10 µM; stronger effect = lower value
[5] = RAM pathway blockade in budding yeast – dse1pr::URA3 reporter, 5-FOA selection, pilot screen (AID 869;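 active = inhibition over a set limit, the all-compound mean plus 3 SD, in both replicate runs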;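 also: 0% = DMSO wells with no growth and 100% = 10 µM 1-NA-PP1 with full growth; RAM network block rescues cells from 5-FOA so hits raise OD615 growth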); settings: S. cerevisiae dse1pr::URA3 5-FOA growth, OD615, 2 d; at 10 µM; stronger effect = higher value; strain carries analog-sensitive mutant Cbk1 kinase
[6] = RAM signaling pathway blockade in yeast – S. cerevisiae, Pdr1DBD-CYC8 efflux-inhibited sensitized strain, primary screen (AID 1298);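 also: 0% = DMSO untreated cells without growth and 100% = 10 µM 1-NA-PP1 full growth; higher means more yeast growth rescued from 5-FOA killing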; settings: S. cerevisiae cbk1-as DSE1-URA3 strain, 5-FOA growth OD615, 2 d; at 50 µM; stronger effect = higher value

Row | Compound | growth inhibition [1] [%] | growth inhibition [2] [%] | viability increase [3] [%] | viability [4] | inhibition [5] [%] | RAM network inhibition [6] [%]
1 | Cc1ccc(CNC(=O)CCS(=O)(=O)c2cccc3nonc23)cc1 | 8.16 | -4.57 | -0.35 | 98.8% | 1.71 | 5.43
2 | CCCc1nc2n[nH]c(N)c2c2c1CCC2 | -24.2 | -12.6 | -5.25 | 92% | 0.825 | 0.57
3 | CCN(CC)C(=O)CSc1nnc(-c2ccccc2)n1N | 3.57 | -0.035 | -2.74 | 93.3% | 0.76 | -0.62
4 | CCCc1[nH]nc2c1C(C1CC=CCC1)C(C#N)=C(N)O2 (stereo not given) | 4.52 | 6.39 | -6.94 | 11.9% (active) | -0.015 | 1.22
5 | Cc1cc2cc(CN(Cc3ccc4c(c3)OCO4)C(=O)c3cnccn3)c3nnnn3c2cc1C | -6.95 | 6.71 | -5.49 | 87.2% | 2.06 | 5.81
6 | CCOc1ccc(N(CC(=O)NC2CCCCCC2)S(=O)(=O)c2c(C)noc2C)cc1 | -4.29 | -1.42 | -6.44 | 44.8% | 3.02 | 5.55
7 | S=c1nc(-c2ccccc2)n(CCN2CCOCC2)c2c1CCCC2 | -2.79 | 19.1 | -4.18 | 92.6% | 1.71 | 6.76
8 | CN1CCc2c(sc3c2c(=O)n(-c2ccc(Cl)cc2)c2nncn32)C1 | -12.1 | 7.29 | 0.1 | 92.1% | 1.45 | 2.09
9 | COc1ccc(C2C3=C(CC(C)(C)CC3=O)Nc3n[nH]c(C)c32)cc1 (stereo not given) | -9.23 | -7.11 | -4.1 | 93% | 1.51 | 3.28
10 | O=C1CC(c2ccccc2)n2nc(N3C(=O)CCC3=O)nc2N1 (stereo not given) | -8.97 | 1.75 | -0.15 | 97.9% | 1.32 | 3.53
11 | CCN1C(=S)SC(=O)C1=C1C=C(C)OC(C)=C1 | -11 | 14.9 | -3.02 | 91.9% | 2.55 | 5.1
12 | CC(C)CC(NC(=O)C1CCC(C)CC1)C(=O)Nc1ccccn1 (stereo not given) | -11.7 | 2.61 | -1.42 | 92.9% | 0.5 | 3.07
13 | CCCSc1nc(N)c2c3c(sc2n1)CN(C)CC3 | -25 | -3.27 | -2.7 | 80.9% | 1.02 | 6.8
14 | CNC(=O)c1ccc(-c2sc3nc(N4CCOCC4)c4c(c3c2N)CCCC4)o1 | 0.875 | 17.2 | -7.88 | 39.6% | -0.54 | 5.11
15 | CC1(C)Cc2c(c(=S)nc(-c3ccccc3)n2CCOCCO)CO1 | -16.5 | 19.6 | -2.12 | 98.2% | 0.775 | 4.58
16 | CCOC(=O)C1CCN(C(=O)Cc2c(C(=O)O)[nH]c3ccccc23)CC1 | -13.4 | -1.88 | -1.36 | 90.5% | 0.02 | 3.12
17 | Cc1cc(C)c(S(=O)(=O)NCC2CCC(C(=O)NCCCN3CCOCC3)CC2)c(C)c1 (stereo not given) | -6.14 | 7.86 | -3.2 | 81.3% | 0.675 | -0.63
18 | COc1ccc(-c2cc(NCCc3ccncc3)n3ncnc3n2)cc1 | -9.14 | 14.2 | -4.7 | 95.2% | 0.97 | 7.01
19 | CCN(CC)S(=O)(=O)c1cc(Br)ccc1OC | 9.34 | -11.1 | -4.03 | 94.8% | 0.72 | 1.97
20 | Clc1cccc(CSc2nnc([C@@H]3CCCN3)o2)c1 | -7.24 | -0.015 | -3.16 | 98.9% | -0.08 | 0.26

Row | Compound | growth inhibition [1] [%] | growth inhibition [2] [%] | viability increase [3] [%] | viability [4] | inhibition [5] [%] | RAM network inhibition [6] [%]
21 | Cc1ccc(-c2nc(S(=O)(=O)c3ccc(F)cc3)c(SCC(=O)NCC3CCCO3)o2)cc1 (stereo not given) | -6.27 | 1.93 | -6.02 | 93.6% | 0.14 | 0.57
22 | O=c1[nH]n(-c2ncnc3c2cnn3-c2ccccc2)c(=O)c2ccccc12 | -3.32 | 13.1 | -2.9 | 101% | 1.52 | 2.07
23 | COc1ccc(-c2nc(N3CCOCC3)nc3n[nH]c(N)c23)cc1 | -5.32 | 14.9 | -6.84 | 74.7% | 0.26 | 3.37
24 | O=C(C1=C(O)C(=O)N(CCc2ccccc2)C1c1cccnc1)c1ccco1 (stereo not given) | -23.9 | -2.02 | -3.61 | 104% | 2.01 | 2.81
25 | Cc1cc(C)n(-c2cc(=O)n(C)c(=O)n2C)n1 | 1.39 | -9.85 | -2.96 | 92.3% | 0.755 | 4.35
26 | COc1ccccc1NC1=NCC(=O)N1Cc1ccccc1 | -30.4 | -3.24 | -0.5 | 93.9% | 3.58 | 4.78
27 | COc1ccc(NC(=O)C(c2ccc(OC)cc2)N(C)C(=O)c2cnccn2)cc1 (stereo not given) | 9.44 | 2.07 | -2.29 | 101% | 2.52 | 1.4
28 | CCn1cc(C(=O)NCc2cccnc2)c2cc(OC)c(OC)cc2c1=O | -18.3 | -10 | -2.26 | 95.7% | 1.67 | 7.22
29 | CC(C)c1ccc(-c2nc(N3CCCC3)nc3n[nH]c(N)c23)cc1 | -26.6 | 10.3 | -5.36 | 69.8% | 3.83 | 10.8
30 | CCn1c(=O)cc(C(=O)OC)sc1=Nc1ccc(F)c(F)c1 | 1.93 | -8.74 | -8.26 | 18.6% (active) | 1.11 | 7.21
31 | COc1ccc2c(c1)-c1nc(NC(=O)c3cccs3)sc1CC2 | -13.6 | -12.2 | -1.82 | 33.6% | 3.16 | 1.99
32 | Cc1c(Cl)cccc1NC(=O)CCN1CCCC(C)C1 (stereo not given) | -12.9 | 3.83 | -3.58 | 94.7% | 2.28 | 3.43
33 | COc1cccc(-c2nnc(NC(=O)c3cccc(F)c3)o2)c1 | -12.9 | 10.2 | 0.12 | 15.9% (active) | 1.04 | 0.35
34 | CC1CCc2sc3nc(N4CCN(CCO)CC4)n4ncnc4c3c2C1 (stereo not given) | -9.92 | 7.57 | -7.82 | 73.3% | 0.655 | 5.04
35 | CC(C)c1nc2sc3c(SCC(=O)NCc4ccco4)ncnc3c2c2c1CCC2 | -6.53 | -1.46 | -5.63 | 91.7% | 1.31 | 5.66
36 | CNC(=O)C1C2C=CC3(O2)C1C(=O)N(CCOC)C3C(=O)NCc1ccc(OC)cc1 (stereo not given) | -11 | 0.24 | -1.22 | 96% | 1.67 | 2.29
37 | Cc1ccc(S(=O)(=O)c2nc(-c3cccs3)oc2SCC(N)=O)cc1 | -8.57 | 10.4 | -2.87 | 106% | -0.475 | 3.22
38 | COC(=O)c1ccc(NCC(=O)c2ccccc2)cc1 | -7.25 | -4.05 | -4.87 | 99.3% | 1.83 | 3.96
39 | COCCCNC(=O)c1ccc(Cn2c(=O)[nH]c3ccccc3c2=O)cc1 | -10.2 | -0.91 | -5.59 | 34.9% | 1.89 | 5.69
40 | COCc1cc(=O)n2c(-c3ccccc3OC)n[nH]c2n1 | -14 | 4.39 | -3.36 | 92.7% | 2.2 | 9.13
